Measurements from different studies.
Compare with care: the assays were run in different laboratories.

| SMILES | system | setting | half-life |
| --- | --- | --- | --- |
| CCc1ccc(Cc2cc([C@@H]3O[C@H](CO)[C@@H](O)[C@H](O)[C@H]3O)cc3c2CCC3)cc1 | male C57BL/6 mouse, plasma | oral, 1 mg/kg | 3 h |
| CC[C@H](C)[C@@H]1NC(=O)[C@@](C)(NC(=O)[C@H](CCCNC(=N)N)NC(=O)[C@H](CC(C)C)NC(=O)[C@@H](NC(=O)[C@H](CCC(N)=O)NC(=O)[C@H](CC(C)C)NC(C)=O)[C@@H](C)O)CCCC=CCCC[C@@](C)(C(=O)N[C@@H](CC(C)C)C(=O)N[C@@H](Cc2ccc3ccccc3c2)C(N)=O)NC(=O)[C@H](CCCNC(=N)N)NC(=O)[C@H](CCC(N)=O)NC1=O | male BALB/c mouse, plasma | intravenous, 5 mg/kg | 1.4 h |
| Cc1ccc2cncc(N3CCc4c(cc(Cn5ccnc5)cc4-c4cn(C)nc4C(F)(F)F)C3=O)c2c1 | male CD-1 mouse, plasma | intravenous, 3 mg/kg | 1.5 h |
| CC=Cc1ccc(O)c(OC)c1 | mouse, plasma | intranasal, 100 mg/kg | 0.302 h |
| COc1ccc(C(O)COc2ccc(-c3csc(-c4ccc(OCC(O)c5ccc(OC)c(OC)c5)cc4)n3)cc2)cc1OC (stereo not shown) | C57BL/6 mouse, plasma | intravenous, 3 mg/kg | 3 h |
| Cc1nc(-c2cnc(NC(C)C)n(C)c2=O)ccc1Oc1ccnc(-c2cnn(C)c2)c1 | female mouse, plasma | oral, 30 mg/kg, single dose | 15.3 h |
| CCc1cc(OC)c2nccc(N3CCc4c(cc(Cn5ccnc5)cc4-c4cn(C)nc4C(F)(F)F)C3=O)c2c1 | male CD-1 mouse, plasma | oral, 50 mg/kg | 1.1 h |
| CN1CCC[C@H](CN2c3ccccc3Sc3ccccc32)C1.Cl | mouse, plasma | oral, 64 mg/kg, single dose | 4.37 h |
| Cn1cnc2c(F)c(Nc3ccc(Br)cc3Cl)c(C(=O)NOCCO)cc21 | nude mouse, tumour | oral, 10 mg/kg, single dose, tumour-bearing | 3.7 h |
| CC(C)(C)c1ccc(O)c(CN(Cc2cc(C(C)(C)C)ccc2O)C2CCC(NC(N)=O)CC2)c1 (stereo not shown) | male C57BL/6 mouse, plasma | intraperitoneal, 25 mg/kg, single dose | 2.4 h |
